Source: ChEMBL document CHEMBL1122501, “Potential antiatherosclerotic agents. 2. (Aralkylamino)- and (alkylamino) benzoic acid analogues of cetaben” (1983)

Assays:
[1] = molecular target: T1, Sterol O-acyltransferase 1 (Rattus norvegicus) (UniProt O70536); assay: In vitro inhibitory activity against acyl coenzyme A:cholesterol acyltransferase (ACAT); design: concentration or dose not given beside the values; settings: concentration not given here
T1 sequence (whole entry): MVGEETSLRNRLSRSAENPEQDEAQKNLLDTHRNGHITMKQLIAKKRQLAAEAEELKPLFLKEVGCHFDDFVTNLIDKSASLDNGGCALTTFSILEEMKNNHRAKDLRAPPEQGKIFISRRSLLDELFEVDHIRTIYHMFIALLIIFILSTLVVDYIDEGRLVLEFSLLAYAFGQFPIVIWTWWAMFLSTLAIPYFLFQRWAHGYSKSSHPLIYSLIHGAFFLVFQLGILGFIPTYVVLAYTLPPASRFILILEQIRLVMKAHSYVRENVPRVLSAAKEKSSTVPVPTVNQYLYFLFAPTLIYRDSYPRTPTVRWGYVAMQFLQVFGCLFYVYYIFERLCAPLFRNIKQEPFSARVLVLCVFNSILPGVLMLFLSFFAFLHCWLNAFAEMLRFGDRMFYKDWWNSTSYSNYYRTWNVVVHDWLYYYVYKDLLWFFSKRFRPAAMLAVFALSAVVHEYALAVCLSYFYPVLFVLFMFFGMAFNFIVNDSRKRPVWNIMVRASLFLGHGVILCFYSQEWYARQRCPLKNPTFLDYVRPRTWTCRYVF
Outline: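 ACAT enzyme from rat adrenal homogenate in 0.2 M KH2PO4 buffer pH 7.4, 1000g 15 min 5 °C supernatant (microsomal fraction). Supernatant + BSA (50 mg/mL) + compound at final 5.2 μg/mL + buffer preincubated 10 min 37 °C; [14C]oleoyl-CoA (0.4 μCi) added, 30 min 37 °C. Lipids extracted, TLC; cholesteryl ester zone counted. Mean % inhibition vs no-compound control; Student's t test.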

[2] = tested on: Rattus norvegicus; assay: In vivo triglyceride lowering activity, dosed at 0.03 % of the diet; type: functional
Outline: (§1)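 Male CFE or CD-1 Sprague-Dawley rats, 140-150 g; 8 per control group, 4 per test group. Compound mixed into ground chow (w/w) via MeOH-CHCl3 (1:3) solution, solvent evaporated; controls got solvent-treated chow. Fed ad libitum 5 days, food intake monitored, killed fed and bled. Serum sterols and triglycerides by adapted autoanalyzer methods; mean percent of control, Student's t test.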

[3] = tested on: Rattus norvegicus; assay: In vivo sterol lowering activity dosed at 0.10 % of the diet; type: functional; outline: as §1
[4] = tested on: Rattus norvegicus; assay: In vivo Triglyceride lowering activity at dose as 0.01 % of the diet; type: functional; outline: as §1
[5] = tested on: Rattus norvegicus; assay: In vivo triglyceride lowering activity dosed at 0.10 % of the diet; type: functional; outline: as §1
[6] = tested on: Rattus norvegicus; assay: In vivo Sterol lowering activity at dose as 0.01 % of the diet; type: functional; outline: as §1
[7] = tested on: Rattus norvegicus; assay: In vivo Sterol lowering activity at dose as 0.03 % of the diet; type: functional; outline: as §1
[8] = tested on: Rattus norvegicus; assay: In vivo Triglyceride lowering activity at dose as 0.025 % of the diet; type: functional; outline: as §1
[9] = tested on: Rattus norvegicus; assay: In vivo Sterol lowering activity at dose as 0.025 % of the diet.; type: functional; outline: as §1
[10] = tested on: Rattus norvegicus; assay: In vivo Sterol lowering activity at dose as 0.05 % of the diet.; type: functional; outline: as §1
[11] = tested on: Rattus norvegicus; assay: In vivo Sterol lowering activity at dose as 0.10 % of the diet.; type: functional; outline: as §1
[12] = tested on: Rattus norvegicus; assay: In vivo triglyceride lowering activity dosed at 0.05 % of the diet; type: functional; outline: as §1
[13] = tested on: Rattus norvegicus; assay: In vivo Triglyceride lowering activity at dose as 0.05 % of the diet.; type: functional; outline: as §1
[14] = tested on: Rattus norvegicus; assay: In vivo Triglyceride lowering activity at dose as 0.017 % of the diet.; type: functional; outline: as §1
[15] = tested on: Rattus norvegicus; assay: In vivo Sterol lowering activity at dose as 0.017 % of the diet.; type: functional; outline: as §1
[16] = tested on: Rattus norvegicus; assay: In vivo triglyceride lowering activity, dosed at 0.10 % of the diet.; type: functional; outline: as §1
[17] = tested on: Rattus norvegicus; assay: In vivo Triglyceride lowering activity at dose as 0.03 % of the diet.; type: functional; outline: as §1
[18] = tested on: Rattus norvegicus; assay: In vivo triglyceride lowering activity, dosed at 0.01 % of the diet.; type: functional; outline: as §1

inhibition [1] [%]	Structure (SMILES)	serum triglycerides, percent of control [2] [%]	serum sterol, percent of control [3] [%]	Diet [4] [%]	serum triglycerides, percent of control [5] [%]	Diet [6] [%]	Diet [7] [%]	Diet [8] [%]	Diet [9] [%]	Diet [10] [%]	serum sterol, percent of control [11] [%]	Diet [12] [%]	Diet [13] [%]	Diet [14] [%]	Diet [15] [%]	Diet [11] [%]	Diet [16] [%]	Diet [17] [%]	Diet [18] [%]
< 35	O=C(O)c1ccc(NCCCCCCCCc2ccccc2)cc1	56	84	<54	74	90	<78	–	–	–	–	–	–	–	–	–	–	–	–
7	O=C(O)c1ccc(NCc2ccc(-c3ccccc3)cc2)cc1	–	–	–	42	–	–	61	98	98	90	70	–	–	–	–	–	–	–
5	COc1ccc(CNc2ccc(C(=O)O)cc2)cc1	–	–	–	60	–	–	69	91	95	94	–	76	–	–	–	–	–	–
9	CCOC(=O)c1ccc(NCCc2cccc3ccccc23)cc1	–	–	–	73	–	–	–	–	103	94	–	80	112	98	–	–	–	–
0	O=C(O)c1ccc(NCCc2ccc(F)cc2)cc1	–	–	–	54	–	–	72	104	86	91	50	–	–	–	–	–	–	–
18	O=C(O)c1ccc(NCCc2ccc(OCc3ccccc3)cc2)cc1	–	–	–	–	–	–	70	100	103	–	–	81	–	–	86	84	–	–
50	CCOC(=O)c1ccc(NCCCc2ccc(OCc3ccccc3)cc2)cc1	–	–	–	56	–	–	56	86	86	–	46	–	–	–	96	–	–	–
9	O=C(O)c1ccc(NCCc2ccccc2)cc1	–	88	–	48	–	–	64	90	84	–	–	70	–	–	–	–	–	–

The remaining lines, values behind:

Structure (SMILES)	inhibition [1] [%]	serum triglycerides, percent of control [2] [%]	serum sterol, percent of control [3] [%]	Diet [4] [%]	serum triglycerides, percent of control [5] [%]	Diet [6] [%]	Diet [7] [%]	Diet [8] [%]	Diet [9] [%]	Diet [10] [%]	serum sterol, percent of control [11] [%]	Diet [12] [%]	Diet [13] [%]	Diet [14] [%]	Diet [15] [%]	Diet [11] [%]	Diet [16] [%]	Diet [17] [%]	Diet [18] [%]
CCOC(=O)c1ccc(NCc2ccc(OC)cc2)cc1	49	–	–	–	48	–	–	73	95	92	94	62	–	–	–	–	–	–	–
Cl.O=C(O)c1ccc(NCCCCCCCCCCCn2ccnc2)cc1	22	<48	113	74	<47	95	99	–	–	–	–	–	–	–	–	–	–	–	–
C=C(CCCCCCCCCC)CCCCCNc1ccc(C(=O)O)cc1	< 71	<64	<53	<65	<30	<81	<85	–	–	–	–	–	–	–	–	–	–	–	–
CCCCCCCCc1ccc(CNc2ccc(C(=O)OCC)cc2)s1	< 32	<59	82	100	<61	97	90	–	–	–	–	–	–	–	–	–	–	–	–
CCOC(=O)c1ccc(NCCCc2ccc(F)cc2)cc1	25	–	81	–	–	83	78	–	–	–	–	–	–	–	–	–	68	71	90
CCCCCCCCc1ccc(CCCNc2ccc(C(=O)O)cc2)s1	< 27	72	<78	76	<57	88	<92	–	–	–	–	–	–	–	–	–	–	–	–
CCCCCCCCCCCc1nc(CNc2ccc(C(=O)O)cc2)c[nH]1.Cl	19	<71	100	79	<70	99	93	–	–	–	–	–	–	–	–	–	–	–	–
